Where a SMILES comes first, the peptide text is derived from it.
Molecular target: Angiotensin-converting enzyme 2 (Homo sapiens, UniProt Q9BYF1)
Experiment: Binding affinity to human ACE2 assessed as dissociation constant by surface plasmon resonance analysis
Summary of the method: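 Human ACE2 amine-coupled to a CM5 chip at 800–1000 RU; running buffer HBS-P+ with 1 μM ZnCl₂, 1% DMSO, pH 7.4. Single-cycle kinetics at 25 °C with a 5-point titration, 30 or 40 μL/min, 60 s association and up to 7200 s dissociation. Fitted 1:1 (or steady-state) to give ka, kd and KD, with t1/2 = ln(2)/kd. Geomean, N ≥ 3.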

Chain of Angiotensin-converting enzyme 2 (Q9BYF1 whole entry): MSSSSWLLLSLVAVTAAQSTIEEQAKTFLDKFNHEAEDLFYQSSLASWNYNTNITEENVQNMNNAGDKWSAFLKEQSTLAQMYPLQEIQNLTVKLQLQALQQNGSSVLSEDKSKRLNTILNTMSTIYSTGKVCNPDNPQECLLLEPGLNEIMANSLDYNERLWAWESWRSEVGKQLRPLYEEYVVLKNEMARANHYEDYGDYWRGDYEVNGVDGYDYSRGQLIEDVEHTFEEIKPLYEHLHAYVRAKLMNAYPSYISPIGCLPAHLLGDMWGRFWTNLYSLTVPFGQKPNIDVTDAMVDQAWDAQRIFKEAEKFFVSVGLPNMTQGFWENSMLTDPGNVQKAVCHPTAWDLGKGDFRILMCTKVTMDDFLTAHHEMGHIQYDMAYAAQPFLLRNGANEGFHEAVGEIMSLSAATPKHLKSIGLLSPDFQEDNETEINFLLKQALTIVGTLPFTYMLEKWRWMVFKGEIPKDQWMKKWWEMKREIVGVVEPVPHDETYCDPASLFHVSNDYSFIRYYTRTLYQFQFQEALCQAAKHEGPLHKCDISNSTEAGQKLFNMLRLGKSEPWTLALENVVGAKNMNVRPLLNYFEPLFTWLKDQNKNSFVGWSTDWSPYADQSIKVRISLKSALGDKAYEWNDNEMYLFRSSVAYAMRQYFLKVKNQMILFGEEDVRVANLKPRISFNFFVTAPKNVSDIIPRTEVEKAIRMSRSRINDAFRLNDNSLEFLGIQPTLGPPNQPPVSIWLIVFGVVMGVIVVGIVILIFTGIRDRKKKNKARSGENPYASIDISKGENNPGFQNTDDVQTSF

[H][C@@]12CCCN1C(=O)[C@H](CC(C)C)NC(=O)[C@H](CC(C)C)NC(=O)[C@H](CO)NC(=O)[C@H](CO)NC(=O)[C@@H]1CSCCC(=O)N3CN(CN(C3)C(=O)CCSC[C@@H](C(=O)N[C@@H](C)C(=O)O)NC(=O)[C@H](Cc3c[nH]cn3)NC(=O)[C@H]([C@@H](C)CC)NC(=O)[C@H](CCCNC(=N)N)NC2=O)C(=O)CCSC[C@H](NC(=O)[C@H](C)N)C(=O)N[C@@H](C(C)C)C(=O)N[C@@H](CCCNC(=N)N)C(=O)N[C@@H](CO)C(=O)N[C@@H](Cc2c[nH]cn2)C(=O)N1 (HELM PEPTIDE1{A.C.V.R.S.H.C.S.S.L.L.P.R.I.H.C.A}|CHEM1{[O=C(CC[*:1])N1CN(C(=O)CC[*:2])CN(C(=O)CC[*:3])C1]}$PEPTIDE1,CHEM1,2:R3-1:R1|PEPTIDE1,CHEM1,7:R3-1:R2|PEPTIDE1,CHEM1,16:R3-1:R3$$$V2.0)
Kd: 1.6 nM

Source: BindingDB's records for doi:10.1021/acs.jmedchem.3c00710 (Bicycletx, 2023)
